{
  "source": "ChEMBL document CHEMBL4020814",
  "about": "“Synthesis, Binding Mode, and Antihyperglycemic Activity of Potent and Selective (5-Imidazol-2-yl-4-phenylpyrimidin-2-yl)[2-(2-pyridylamino)ethyl]amine Inhibitors of Glycogen Synthase Kinase 3” (J Med Chem, 2017)",
  "key": {"[1]": {"assay": "Oral bioavailability in diabetic ZDF fa/fa rat at 8 mg/kg administered 4.5 and 0.5 hrs prior to oral glucose challenge", "type": "ADME, organism-based", "details": "in vivo"}, "[2]": {"assay": "Inhibition of GSK3 expressed in CHO-IR cells expressing human insulin receptor assessed as glycogen synthase activation after 30 mins by filter paper assay", "type": "cell-based, Cavia porcellus"}, "[3]": {"assay": "Half life in diabetic ZDF fa/fa rat at 8 mg/kg administered 4.5 and 0.5 hrs prior to oral glucose challenge", "type": "ADME, organism-based", "details": "in vivo"}, "[4]": {"assay": "Stability in rat liver microsomes assessed as half life", "type": "ADME, microsome"}, "[5]": {"assay": "Stability in human liver microsomes assessed as half life", "type": "ADME, microsome"}, "[6]": {"tested_on": "Rattus norvegicus", "assay": "Antidiabetic activity in diabetic ZDF fa/fa rat assessed as reduction in plasma glucose AUC at 8 mg/kg administered 4.5 and 0.5 hrs prior to oral glucose challenge by oral glucose tolerance test", "type": "functional", "design": "scale not given: the % may be the effect or the level left", "summary_of_the_method": "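Obese 10-week-old ZDF (fa/fa) rats, n = 8/group, fasted overnight, given 8 mg/kg orally at 4.5 and 0.5 h before oral glucose challenge. Efficacy is the percent reduction in plasma glucose AUC versus untreated animals. Formulations were 15% captisol, 1% CMC or water with pH adjusted.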"}, "[7]": {"assay": "Plasma concentration in diabetic db/db mouse at 30 mg/kg administered at 4.5 and 0.5 hrs prior to oral glucose challenge measured 20 mins post second dose"}, "[8]": {"assay": "Stability in dog liver microsomes assessed as half life", "type": "ADME, Canis lupus familiaris, microsome"}, "[9]": {"assay": "Inhibition of human GSK3 using biotin-CREB peptide substrate after 1 hr by scintillation counting method"}, "[10]": {"species_on_record": "Mus musculus", "assay": "Antidiabetic activity in diabetic db/db mouse assessed as time required for improved glucose disposal by oral glucose tolerance test", "type": "functional", "summary_of_the_method": "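db/db mice, 6–8 per group, fasted ~6 h (food removed 3 h before prebleed), dosed orally at −4.5 and −0.5 h relative to oral glucose (vehicle 10% captisol). Tail-snip blood glucose was read by glucometer or analyzer; plasma insulin was measured by ELISA.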"}, "[11]": {"molecular_target": "Mitogen-activated protein kinase 1 (Homo sapiens, UniProt P28482)", "assay": "Inhibition of human ERK2 using myelin basic protein substrate after 1 hr by scintillation counting method"}, "[12]": {"molecular_target": "Vascular endothelial growth factor receptor 2 (Homo sapiens, UniProt P35968)", "sequence (P35968 whole entry)": "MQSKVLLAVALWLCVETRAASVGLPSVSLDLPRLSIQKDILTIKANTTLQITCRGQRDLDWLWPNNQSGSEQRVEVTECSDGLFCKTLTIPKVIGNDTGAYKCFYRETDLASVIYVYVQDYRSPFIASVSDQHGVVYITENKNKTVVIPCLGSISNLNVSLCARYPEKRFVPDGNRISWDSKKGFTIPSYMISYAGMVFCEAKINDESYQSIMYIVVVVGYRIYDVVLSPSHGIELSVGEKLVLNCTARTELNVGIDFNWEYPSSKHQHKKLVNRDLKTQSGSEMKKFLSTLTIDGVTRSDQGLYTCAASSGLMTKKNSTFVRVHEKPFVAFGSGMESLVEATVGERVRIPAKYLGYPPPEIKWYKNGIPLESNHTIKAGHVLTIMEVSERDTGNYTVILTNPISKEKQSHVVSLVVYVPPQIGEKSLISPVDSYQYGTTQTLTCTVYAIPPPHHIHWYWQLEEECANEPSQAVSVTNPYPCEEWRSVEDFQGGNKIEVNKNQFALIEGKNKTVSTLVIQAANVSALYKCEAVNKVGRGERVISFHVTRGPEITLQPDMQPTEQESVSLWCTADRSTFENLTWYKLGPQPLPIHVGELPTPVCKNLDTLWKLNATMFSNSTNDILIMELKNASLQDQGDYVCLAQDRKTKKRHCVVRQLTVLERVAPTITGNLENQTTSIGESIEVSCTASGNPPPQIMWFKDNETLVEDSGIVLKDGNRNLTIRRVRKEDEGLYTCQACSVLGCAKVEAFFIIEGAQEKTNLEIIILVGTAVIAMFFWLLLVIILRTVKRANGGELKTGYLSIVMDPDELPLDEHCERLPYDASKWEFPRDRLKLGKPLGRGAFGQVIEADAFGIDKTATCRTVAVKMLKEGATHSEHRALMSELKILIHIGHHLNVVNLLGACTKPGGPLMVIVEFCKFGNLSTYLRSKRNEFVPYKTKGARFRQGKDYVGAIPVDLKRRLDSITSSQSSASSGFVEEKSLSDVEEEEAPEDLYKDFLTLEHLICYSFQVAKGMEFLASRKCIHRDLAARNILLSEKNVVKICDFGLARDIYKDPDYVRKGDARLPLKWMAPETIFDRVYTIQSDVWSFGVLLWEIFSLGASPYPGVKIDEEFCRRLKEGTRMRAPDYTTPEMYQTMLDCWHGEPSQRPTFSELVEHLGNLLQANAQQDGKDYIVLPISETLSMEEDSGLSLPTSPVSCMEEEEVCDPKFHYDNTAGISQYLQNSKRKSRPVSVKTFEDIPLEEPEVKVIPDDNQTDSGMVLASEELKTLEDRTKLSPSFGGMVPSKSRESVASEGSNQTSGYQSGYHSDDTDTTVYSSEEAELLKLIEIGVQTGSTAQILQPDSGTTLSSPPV"}, "[13]": {"molecular_target": "Fibroblast growth factor receptor 1 (Homo sapiens, UniProt P11362)"}, "[14]": {"assay": "Inhibition of GSK3 in Sprague-Dawley rat primary hepatocytes assessed as assessed as glycogen synthase activation after 30 mins"}, "[15]": {"assay": "Inhibition of human DNA-dependent protein kinase using PI as substrate after 1 hr by scintillation counting method"}, "[16]": {"molecular_target": "RAC-alpha serine/threonine-protein kinase (Homo sapiens, UniProt P31749)", "assay": "Inhibition of human AKT1/PKB using phospho-AKT peptide substrate after 1 hr by scintillation counting method"}, "[17]": {"molecular_target": "Cyclin-dependent kinase 1 (Homo sapiens, UniProt P06493)", "sequence (P06493 whole entry)": "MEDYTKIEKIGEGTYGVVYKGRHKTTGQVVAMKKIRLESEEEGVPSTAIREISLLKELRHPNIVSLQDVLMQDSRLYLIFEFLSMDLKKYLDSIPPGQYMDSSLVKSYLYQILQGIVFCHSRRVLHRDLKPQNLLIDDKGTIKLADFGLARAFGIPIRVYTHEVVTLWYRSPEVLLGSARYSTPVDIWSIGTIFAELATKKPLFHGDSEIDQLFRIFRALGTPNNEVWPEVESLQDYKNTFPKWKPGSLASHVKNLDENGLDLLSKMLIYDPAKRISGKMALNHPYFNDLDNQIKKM", "assay": "Inhibition of human CDC2 using biotin histone H1 peptide substrate after 1 hr by scintillation counting method"}, "[18]": {"molecular_target": "Insulin receptor (Homo sapiens, UniProt P06213)", "assay": "Inhibition of human insulin receptor tyrosine kinase after 1 hr by scintillation counting method"}, "[19]": {"molecular_target": "Casein kinase I isoform epsilon (Homo sapiens, UniProt P49674)", "sequence (P49674 whole entry, canonical isoform)": "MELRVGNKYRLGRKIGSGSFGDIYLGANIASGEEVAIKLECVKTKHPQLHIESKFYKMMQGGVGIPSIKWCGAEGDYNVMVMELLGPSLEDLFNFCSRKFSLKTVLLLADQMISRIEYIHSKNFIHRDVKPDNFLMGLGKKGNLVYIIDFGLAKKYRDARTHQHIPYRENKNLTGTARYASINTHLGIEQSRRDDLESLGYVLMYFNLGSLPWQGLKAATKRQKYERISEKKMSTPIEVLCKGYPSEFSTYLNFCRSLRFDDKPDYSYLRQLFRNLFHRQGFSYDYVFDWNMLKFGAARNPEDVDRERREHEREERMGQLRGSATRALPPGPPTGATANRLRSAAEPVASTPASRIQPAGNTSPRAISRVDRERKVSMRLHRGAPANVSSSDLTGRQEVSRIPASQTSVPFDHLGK", "assay": "Inhibition of human CK1epsilon using biotin peptide substrate after 1 hr by scintillation counting method"}, "[20]": {"molecular_target": "T1, Serine/threonine-protein kinase Chk1 (Homo sapiens, UniProt O14757)", "T1 sequence (O14757 whole entry)": "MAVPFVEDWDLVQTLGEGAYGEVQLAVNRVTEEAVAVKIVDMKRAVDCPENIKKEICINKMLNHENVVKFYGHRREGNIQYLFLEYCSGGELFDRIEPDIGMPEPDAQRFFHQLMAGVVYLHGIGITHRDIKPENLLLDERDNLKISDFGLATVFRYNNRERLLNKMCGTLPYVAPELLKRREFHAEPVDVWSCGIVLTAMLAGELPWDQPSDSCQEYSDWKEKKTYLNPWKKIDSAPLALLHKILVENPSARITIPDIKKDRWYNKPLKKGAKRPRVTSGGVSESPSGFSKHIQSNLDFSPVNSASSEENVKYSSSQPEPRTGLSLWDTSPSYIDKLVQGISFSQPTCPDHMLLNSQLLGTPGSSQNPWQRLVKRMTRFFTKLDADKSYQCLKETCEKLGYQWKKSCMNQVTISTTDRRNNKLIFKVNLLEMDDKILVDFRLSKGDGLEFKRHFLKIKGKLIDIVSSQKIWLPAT", "assay": "Inhibition of human CHK1 using biotin-CDC25 peptide substrate after 1 hr by scintillation counting method"}, "[21]": {"molecular_target": "Glycogen synthase kinase-3 beta (Homo sapiens, UniProt P49841)", "sequence (P49841 whole entry)": "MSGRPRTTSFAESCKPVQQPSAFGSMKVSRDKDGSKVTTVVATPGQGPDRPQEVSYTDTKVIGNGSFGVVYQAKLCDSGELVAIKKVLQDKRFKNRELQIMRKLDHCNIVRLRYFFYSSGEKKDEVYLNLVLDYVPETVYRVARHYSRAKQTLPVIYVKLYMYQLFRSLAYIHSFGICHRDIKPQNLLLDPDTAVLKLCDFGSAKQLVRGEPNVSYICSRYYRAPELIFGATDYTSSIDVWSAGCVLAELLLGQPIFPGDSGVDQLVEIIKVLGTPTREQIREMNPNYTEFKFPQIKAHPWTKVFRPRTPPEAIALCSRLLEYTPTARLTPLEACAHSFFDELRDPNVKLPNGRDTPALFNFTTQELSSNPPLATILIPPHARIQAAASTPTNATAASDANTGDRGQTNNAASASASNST", "assay": "Inhibition of human GSK3beta using biotin-CREB peptide substrate after 1 hr by scintillation counting method"}, "[22]": {"molecular_target": "Insulin-like growth factor 1 receptor (Homo sapiens, UniProt P08069)", "sequence (P08069 31-736 limits assumed)": "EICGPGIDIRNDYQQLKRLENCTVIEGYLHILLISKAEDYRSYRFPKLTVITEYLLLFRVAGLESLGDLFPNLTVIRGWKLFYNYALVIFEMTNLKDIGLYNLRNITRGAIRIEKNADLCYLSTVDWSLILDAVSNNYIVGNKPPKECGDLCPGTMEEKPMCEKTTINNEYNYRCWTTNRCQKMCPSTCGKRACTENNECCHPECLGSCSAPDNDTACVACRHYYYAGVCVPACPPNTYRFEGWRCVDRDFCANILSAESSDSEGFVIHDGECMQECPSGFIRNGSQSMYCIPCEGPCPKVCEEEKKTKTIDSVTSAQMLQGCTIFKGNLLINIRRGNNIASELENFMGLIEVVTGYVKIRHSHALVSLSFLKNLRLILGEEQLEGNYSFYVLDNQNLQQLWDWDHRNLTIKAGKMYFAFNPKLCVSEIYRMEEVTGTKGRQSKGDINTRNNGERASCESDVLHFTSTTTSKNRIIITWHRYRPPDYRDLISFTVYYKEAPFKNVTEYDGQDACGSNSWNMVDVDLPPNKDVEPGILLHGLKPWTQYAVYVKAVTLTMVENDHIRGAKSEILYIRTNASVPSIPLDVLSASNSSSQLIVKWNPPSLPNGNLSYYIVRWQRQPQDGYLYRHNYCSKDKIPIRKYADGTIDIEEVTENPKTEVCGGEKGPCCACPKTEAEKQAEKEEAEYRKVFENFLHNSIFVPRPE", "sequence (P08069 741-1367 limits assumed)": "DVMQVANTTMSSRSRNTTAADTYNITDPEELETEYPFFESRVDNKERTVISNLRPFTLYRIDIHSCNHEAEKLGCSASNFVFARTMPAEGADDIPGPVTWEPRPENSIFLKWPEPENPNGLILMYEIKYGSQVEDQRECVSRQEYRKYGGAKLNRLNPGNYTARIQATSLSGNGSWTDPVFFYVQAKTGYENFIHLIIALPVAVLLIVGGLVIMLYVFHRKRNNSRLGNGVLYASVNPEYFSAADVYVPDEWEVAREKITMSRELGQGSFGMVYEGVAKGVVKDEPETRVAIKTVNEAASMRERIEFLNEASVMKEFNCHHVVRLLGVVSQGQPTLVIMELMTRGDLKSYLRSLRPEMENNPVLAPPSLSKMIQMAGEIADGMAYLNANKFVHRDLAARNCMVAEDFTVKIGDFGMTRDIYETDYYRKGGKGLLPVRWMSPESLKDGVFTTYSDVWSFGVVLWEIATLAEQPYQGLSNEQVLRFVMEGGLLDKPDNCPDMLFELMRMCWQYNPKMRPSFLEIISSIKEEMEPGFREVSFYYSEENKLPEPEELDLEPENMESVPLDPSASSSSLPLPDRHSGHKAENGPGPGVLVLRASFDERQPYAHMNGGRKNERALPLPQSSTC"}, "[23]": {"molecular_target": "Glycogen synthase kinase-3 alpha (Homo sapiens, UniProt P49840)", "assay": "Inhibition of human GSK3alpha using biotin-CREB peptide substrate after 1 hr by scintillation counting method"}, "[24]": {"assay": "Inhibition of human phosphatidylinositol (PI) 3-kinase using PI as substrate after 1 hr by scintillation counting method"}, "[25]": {"molecular_target": "Vascular endothelial growth factor receptor 1 (Homo sapiens, UniProt P17948)"}, "[26]": {"molecular_target": "Angiopoietin-1 receptor (Homo sapiens, UniProt Q02763)", "sequence (Q02763 whole entry)": "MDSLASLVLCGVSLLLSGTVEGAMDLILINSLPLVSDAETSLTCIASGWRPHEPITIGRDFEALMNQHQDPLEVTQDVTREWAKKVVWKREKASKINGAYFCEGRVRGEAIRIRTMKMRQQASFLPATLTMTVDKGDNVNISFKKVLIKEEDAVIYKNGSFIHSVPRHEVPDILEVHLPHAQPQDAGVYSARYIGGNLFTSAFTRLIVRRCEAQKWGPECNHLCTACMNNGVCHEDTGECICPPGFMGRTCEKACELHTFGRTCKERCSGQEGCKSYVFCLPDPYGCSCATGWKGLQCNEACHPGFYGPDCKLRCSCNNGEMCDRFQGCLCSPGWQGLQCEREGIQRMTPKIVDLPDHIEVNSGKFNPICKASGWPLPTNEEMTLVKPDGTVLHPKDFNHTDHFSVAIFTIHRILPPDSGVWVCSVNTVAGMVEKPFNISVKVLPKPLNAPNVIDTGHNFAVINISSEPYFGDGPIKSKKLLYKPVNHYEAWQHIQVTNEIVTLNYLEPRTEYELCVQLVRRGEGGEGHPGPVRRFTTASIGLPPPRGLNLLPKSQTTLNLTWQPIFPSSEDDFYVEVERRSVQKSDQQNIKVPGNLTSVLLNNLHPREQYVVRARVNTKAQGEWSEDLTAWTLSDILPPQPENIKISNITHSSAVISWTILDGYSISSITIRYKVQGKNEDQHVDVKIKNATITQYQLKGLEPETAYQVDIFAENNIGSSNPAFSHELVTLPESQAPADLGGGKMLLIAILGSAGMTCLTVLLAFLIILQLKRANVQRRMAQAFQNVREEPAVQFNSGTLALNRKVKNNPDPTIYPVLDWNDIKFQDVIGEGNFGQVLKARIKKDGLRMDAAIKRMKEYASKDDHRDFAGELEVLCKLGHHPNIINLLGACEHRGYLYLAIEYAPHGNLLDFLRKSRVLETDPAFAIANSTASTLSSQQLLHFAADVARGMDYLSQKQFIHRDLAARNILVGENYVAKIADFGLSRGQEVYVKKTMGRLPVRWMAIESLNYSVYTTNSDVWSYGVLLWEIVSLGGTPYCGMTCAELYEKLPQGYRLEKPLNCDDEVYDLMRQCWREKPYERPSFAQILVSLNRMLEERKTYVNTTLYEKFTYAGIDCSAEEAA"}},
  "data": [
    {"smiles": "N#Cc1ccc(NCCNc2ncc(-c3ncc[nH]3)c(-c3ccc(Cl)cc3Cl)n2)nc1", "values": [
      {"measurement": "bioavailability", "setting": "[1]", "result": 21, "unit": "%"},
      {"measurement": "EC50", "setting": "[2]", "result": 510, "unit": "nM"},
      {"measurement": "half-life", "setting": "[3]", "result": 52, "unit": "min"},
      {"measurement": "half-life", "setting": "[4]", "result": "> 30", "unit": "min"},
      {"measurement": "half-life", "setting": "[5]", "result": 33, "unit": "min"},
      {"measurement": "Activity", "setting": "[6]", "result": 18, "unit": "%"},
      {"measurement": "concentration at 20 min", "setting": "[7]; plasma", "result": 29000, "unit": "ng/mL"},
      {"measurement": "half-life", "setting": "[8]", "result": "> 30", "unit": "min"},
      {"measurement": "IC50", "setting": "[9]", "result": 4, "unit": "nM"}
    ]},
    {"smiles": "CN(C)C(=N)NC(=N)N", "note": "[METFORMIN]", "values": [
      {"measurement": "Time", "setting": "[10]", "result": "<=2 weeks"}
    ]},
    {"smiles": "O=[N+]([O-])c1ccc(NCCNc2ncc(-c3ncc[nH]3)c(-c3ccc(Cl)cc3Cl)n2)nc1", "values": [
      {"measurement": "bioavailability", "setting": "[1]", "result": 33, "unit": "%"},
      {"measurement": "EC50", "setting": "[2]", "result": 370, "unit": "nM"},
      {"measurement": "half-life", "setting": "[3]", "result": 143, "unit": "min"},
      {"measurement": "half-life", "setting": "[4]", "result": "> 30", "unit": "min"},
      {"measurement": "Activity", "setting": "[6]", "result": 29, "unit": "%"},
      {"measurement": "concentration at 20 min", "setting": "[7]; plasma", "result": 97000, "unit": "ng/mL"},
      {"measurement": "half-life", "setting": "[8]", "result": "> 30", "unit": "min"},
      {"measurement": "IC50", "setting": "[9]", "result": 4, "unit": "nM"}
    ]},
    {"smiles": "Nc1nc(NCCNc2ncc(-n3ccnc3)c(-c3ccc(Cl)cc3Cl)n2)ccc1[N+](=O)[O-]", "values": [
      {"measurement": "IC50", "setting": "[11]", "result": "> 10000", "unit": "nM"},
      {"measurement": "IC50", "setting": "[12]", "result": "> 2000", "unit": "nM"},
      {"measurement": "IC50", "setting": "[13]", "result": "> 1000", "unit": "nM"},
      {"measurement": "EC50", "setting": "[2]", "result": 80, "unit": "nM"},
      {"measurement": "EC50", "setting": "[14]", "result": 100, "unit": "nM"},
      {"measurement": "IC50", "setting": "[15]", "result": "> 10000", "unit": "nM"},
      {"measurement": "IC50", "setting": "[16]", "result": "> 5000", "unit": "nM"},
      {"measurement": "IC50", "setting": "[17]", "result": 4000, "unit": "nM"},
      {"measurement": "IC50", "setting": "[18]", "result": "> 2000", "unit": "nM"},
      {"measurement": "IC50", "setting": "[19]", "result": "> 5000", "unit": "nM"},
      {"measurement": "IC50", "setting": "[20]", "result": "> 10000", "unit": "nM"},
      {"measurement": "IC50", "setting": "[21]", "result": 0.6, "unit": "nM"},
      {"measurement": "IC50", "setting": "[22]", "result": "> 2000", "unit": "nM"},
      {"measurement": "IC50", "setting": "[23]", "result": 7, "unit": "nM"},
      {"measurement": "IC50", "setting": "[24]", "result": "> 5000", "unit": "nM"},
      {"measurement": "IC50", "setting": "[25]", "result": "> 5000", "unit": "nM"},
      {"measurement": "IC50", "setting": "[26]", "result": "> 5000", "unit": "nM"},
      {"measurement": "concentration at 20 min", "setting": "[7]; in vivo", "result": 7000, "unit": "ng/mL"},
      {"measurement": "IC50", "setting": "[9]", "result": 1, "unit": "nM"}
    ]}
  ]
}
